Test results from ChEMBL document CHEMBL5543170, “Identification of Potent and Selective Inhibitors of Acanthamoeba: Structural Insights into Sterol 14α-Demethylase as a Key Drug Target” (J Med Chem, 2024).
Active and inactive are the calls of the source. No cut-off for these calls is given here.

Tests used:
[1] = (§1) Catalytic inhibition of Acanthamoeba castellanii CYP51 expressed in Escherichia coli HMS-174 (DE3) cells assessed as inhibition of substrate induced 14alpha-demthylation using obtusifoliol as substrate incubated for 1 hr in presence of NADPH-CYP450 reductase by RP-HPLC analysis
Acanthamoeba castellanii [2] = test: as §1, with “as substrate at […] incubated for” for “as substrate incubated for”, “RP-HPLC analysis relative to control” for “RP-HPLC analysis”; conditions: dose 1.5 µM
Acanthamoeba polyphaga = test: Anti-amoebic activity against Acanthamoeba polyphaga ATCC 30461 assessed as inhibition of amoebic growth incubated for 48 hrs by resazurin dye based microtiter plate analysis; type: functional
Procedure, shortened: (§2)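 Trophozoites kept axenically in PYG medium at 28 °C, grown to confluence for 48 h, then diluted to 5 × 10^4 trophozoites/mL (1 × 10^4 cells per well). Azoles added from DMSO stocks via PYG to final 0.03125–64 μg/mL (twofold series); 1% DMSO controls. Incubated 48 h at 28 °C, then 0.02% resazurin added for a further 48 h. Purple-to-pink change scored as respiring cells; MIC in triplicate.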

Acanthamoeba castellanii [3] = test: Anti-amoebic activity against Acanthamoeba castellanii ATCC 50491 assessed as inhibition of amoebic growth incubated for 48 hrs by resazurin dye based microtiter plate analysis; type: functional; procedure, shortened: as §2
Acanthamoeba castellanii [4] = test: Substrate activity at Acanthamoeba castellanii CYP51 expressed in Escherichia coli HMS-174 (DE3) cells assessed as Kcat measured after 60 sec by Michaelis-Menten analysis
Procedure, shortened: (§3)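 Full-length His6-tagged CYP51, purified by Ni-NTA, Q- and CM-Sepharose, reconstituted with rat CPR (0.5 μM P450, 2 μM CPR), 37 °C. […] Rates as nmol product/min/nmol P450 vs total substrate, fitted to Michaelis–Menten hyperbola; triplicate, mean ± SD.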

Acanthamoeba castellanii [5] = test: Substrate activity at Acanthamoeba castellanii CYP51 expressed in Escherichia coli HMS-174 (DE3) cells assessed as Km measured after 60 sec by Michaelis-Menten analysis; procedure, shortened: as §3
Acanthamoeba castellanii [6] = test: Substrate activity at Acanthamoeba castellanii CYP51 expressed in Escherichia coli HMS-174 (DE3) cells assessed as Kcat/Km measured after 60 sec by Michaelis-Menten analysis; procedure, shortened: as §3
[7] = Binding affinity to Acanthamoeba castellanii CYP51 expressed in Escherichia coli HMS-174 (DE3) cells assessed as dissociation constant by UV-Visible spectrophotometry
Acanthamoeba castellanii [8] = test: Substrate activity at Acanthamoeba castellanii CYP51 expressed in Escherichia coli HMS-174 (DE3) cells assessed as Kcat/Km measured after 20 mins by Michaelis-Menten analysis; procedure, shortened: as §3
Acanthamoeba castellanii [9] = test: Substrate activity at Acanthamoeba castellanii CYP51 expressed in Escherichia coli HMS-174 (DE3) cells assessed as Kcat measured after 20 mins by Michaelis-Menten analysis; procedure, shortened: as §3
Acanthamoeba castellanii [10] = test: Substrate activity at Acanthamoeba castellanii CYP51 expressed in Escherichia coli HMS-174 (DE3) cells assessed as Km measured after 20 mins by Michaelis-Menten analysis; procedure, shortened: as §3

Compound | inhibition (Acanthamoeba castellanii [2]) | MIC (Acanthamoeba polyphaga) | MIC (Acanthamoeba castellanii [3]) | also measured
O=C([C@@H](c1ccc(Cl)cc1)c1cccnc1)N1CCN(c2ccc(C(F)(F)F)cc2)CC1 | – | – | – | IC50 [1]: 5500 nM
N#Cc1ccc(C(c2ccc(C#N)cc2)n2cncn2)cc1 | inactive | – | – | –
Clc1ccccc1C(c1ccccc1)(c1ccccc1)n1ccnc1 | 82% | – | – | –
O[C@@](Cn1cnnn1)(c1ccc(F)cc1F)C(F)(F)c1ccc(-c2ccc(OCC(F)(F)F)cc2)cn1 [OTESECONAZOLE] | – | 0.114 µM | 0.057 µM | –
O=C(N[C@@H](Cn1ccnc1)c1ccc(-c2ccc(F)cc2)cc1F)c1ccc(-c2nnc(-c3ccccc3)o2)cc1 | – | > 64 µg/mL | > 64 µg/mL | –
O=C(N[C@@H](Cn1ccnc1)c1ccc(Cl)cc1Cl)c1ccc(-c2nnc(-c3ccccc3)o2)cc1 | – | > 64 µg/mL | 4 µM | –
FC(F)(F)c1ccc(N(c2cccnc2)C2CCN(c3ccc(C(F)(F)F)cn3)CC2)cc1 | – | – | – | IC50 [1]: 1300 nM
C=C(CC[C@@H](C)[C@H]1CC[C@@]2(C)C3=C(CC[C@]12C)[C@@]1(C)CC[C@H](O)[C@@H](C)[C@@H]1CC3)C(C)C [OBTUSIFOLIOL] | – | – | – | kcat (Acanthamoeba castellanii [4]): 0.513 s⁻¹; Km (Acanthamoeba castellanii [5]): 2.7 µM; kcat/Km (Acanthamoeba castellanii [6]): 190000 M⁻¹ s⁻¹; Kd [7]: 30 nM
C[C@@H](c1ncncc1F)[C@](O)(Cn1cncn1)c1ccc(F)cc1F [VORICONAZOLE] | 85% | 0.75 µM | 0.09 µM | IC50 [1]: 450 nM
C[C@@H](c1nc(-c2ccc(C#N)cc2)cs1)[C@](O)(Cn1cncn1)c1ccc(F)cc1F | inactive | – | – | –
CC(C)(C#N)c1cc(Cn2cncn2)cc(C(C)(C)C#N)c1 | inactive | – | – | –
CC[C@@H]([C@H](C)O)n1ncn(-c2ccc(N3CCN(c4ccc(OC[C@@H]5CO[C@@](Cn6cncn6)(c6ccc(F)cc6F)C5)cc4)CC3)cc2)c1=O | inactive | – | – | –
CC(=O)N1CCN(c2ccc(OCC3COC(Cn4ccnc4)(c4ccc(Cl)cc4Cl)O3)cc2)CC1 (stereo not given) | inactive | – | – | –
Clc1ccc(COC(Cn2ccnc2)c2ccc(Cl)cc2Cl)c(Cl)c1 (stereo not given) | 25% | – | – | –
N#Cc1ccc(COc2ccc(C#Cc3ccc(C(F)(F)[C@](O)(Cn4cnnn4)c4ccc(F)cc4F)nc3)cc2)cc1 [VT-1598] | – | 0.425 µM | 0.077 µM | IC50 [1]: 250 nM
CC(C)=CCC[C@@H](C)[C@H]1CC[C@@]2(C)C3=C(CC[C@]12C)[C@@]1(C)CC[C@H](O)C(C)(C)[C@@H]1CC3 [LANOSTEROL] | – | – | – | kcat/Km (Acanthamoeba castellanii [8]): 2000 M⁻¹ s⁻¹; kcat (Acanthamoeba castellanii [9]): 0.102 s⁻¹; Kd [7]: 1220 nM; Km (Acanthamoeba castellanii [10]): 52 µM
